The list is not random: actives were taken first. Their share in the collection is about 9.6%.
APP 5UTR inh: APP translation inhibition; SH-SY5Y APP 5'UTR-luciferase reporter, luminescence; inhibition, % at 2 µM; 190,000 compounds, 0.82% hits; AID 1285;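 active = inhibition above a set limit, derived from the sample mean plus 3 SD, cut at about 45% in these data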
MT stabilizer: microtubule stabilizers in HeLa cells | HeLa tubulin immunostaining HCS, 24 h; share of cells brighter than vehicle mean+2SD | % tubulin-high responders, % at 10 µM | 200,000 compounds, 0.83% hits;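 active = plate Z-score above 3 for both tubulin-high and condensed-nucleus cell shares, with cell loss under 80%, at 10 µM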;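 also: anti alpha tubulin signal scored within the nucleus-defined area of each cell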
bCat nuc transl: beta-catenin nuclear translocation modulation; HeLa beta-catenin nuclear translocation, immunofluorescence imaging; nuclear translocation activity, % at 5 µM; 190,000 compounds, 0.3% hits;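 active = nuclear translocation activity above 50% at 5 µM, with a well cell count of 50 or more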;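 also: per-cell ratio of nuclear to cytoplasmic median beta-catenin stain intensity; plate controls were DMSO negative control for no effect and GSK-3 inhibitor IX positive control for full effect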
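Read-out: Nuclear/cytoplasmic beta-catenin signal ratio, % activation | Assay system: Human HeLa cell line | Times: 24 h compound exposure at 37°C, 5% CO2 | Signal: Fluorescence imaging of beta-catenin antibody stain plus DAPI | Dosing: 5 µM primary, 0.02–20 µM confirmation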
Lmaj promast: inhibitors of Leishmania major promastigote growth. Leishmania major promastigotes, resazurin fluorescence viability. AID 1063. 200,000 compounds, 9% hits. inhibition, % at 10 µM; in the data active = inhibition above about 50%;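 also: promastigotes grown with compound for 44 hours at 28 °C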
BaF3 tox: counter-screen for JAK2V617F inhibitors: parental Ba/F3 viability inhibitors. inhibition, % at 5.6 µM. CellTiter-Glo ATP luminescence. AID 1486. 220,000 compounds, 1.1% hits;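 active = inhibition above a per-campaign cutoff, the mean inhibition of all tested compounds plus 3 SD, cut at about 27% in these data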;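 also: 0% = DMSO wells and 100% = JAK Inhibitor I control wells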
Ba/F3 V617F tox: loss of viability in JAK2V617F-driven Ba/F3 cells; Ba/F3 EpoR-JAK2V617F viability, ATP luminescence; inhibition, % at 5.6 µM; 220,000 compounds, 1.1% hits; AID 1446;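 active = inhibition above the campaign mean plus 3 SD over all tested compounds, cut at about 24% in these data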;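 also: cytokine-independent growth of Ba/F3 cells driven by EpoR plus mutant JAK2; 0% = DMSO-treated cells and 100% = JAK inhibitor I control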
* = called active by the depositor.

How did O=C(CSc1ncccc1-c1nc2ccccc2[nH]1)Nc1ccc2c(c1)OCCO2 do in these assays?
APP 5UTR inh: -15.2; MT stabilizer: 2.6; bCat nuc transl: -1.6; Lmaj promast: 72.8*; BaF3 tox: 4.0; Ba/F3 V617F tox: -0.6

How did CCCCc1cc(=O)oc2cc(O)ccc12 do in these assays?
APP 5UTR inh: -25.1; MT stabilizer: 4.8; bCat nuc transl: 0.0; Lmaj promast: -2.8; BaF3 tox: 0.9; Ba/F3 V617F tox: 1.0

What do the screens show for `CC(=O)Nc1ccc2c(c1)C(C)(C)C(C)N2C` (centres undefined)?
APP 5UTR inh: -15.0; MT stabilizer: 2.2; bCat nuc transl: 0.3; Lmaj promast: 94.3*; BaF3 tox: 6.3; Ba/F3 V617F tox: 2.8

Results for CCN1CCN(C(=O)c2ccc(COc3ccc(Cl)cc3)o2)CC1 ?
APP 5UTR inh: 9.0; MT stabilizer: 1.8; bCat nuc transl: -2.7; Lmaj promast: 83.6*; BaF3 tox: 4.6; Ba/F3 V617F tox: -1.2

Results for CCCC(C)C(=O)Nc1nc(C)c(-c2csc(Nc3cc(OC)ccc3OC)n2)s1 (centres undefined) ?
APP 5UTR inh: 6.3; MT stabilizer: 2.2; bCat nuc transl: 3.4; Lmaj promast: 84.3*; BaF3 tox: 5.9; Ba/F3 V617F tox: 3.9

What do the screens show for `CSc1ccc(/C=C/c2ccc3cccc(O)c3n2)cc1`?
APP 5UTR inh: -172.6; MT stabilizer: 2.4; bCat nuc transl: -1.2; Lmaj promast: 89.4*; BaF3 tox: 8.3; Ba/F3 V617F tox: 3.4

What do the screens show for `O=C1Nc2c(c(=O)[nH]c(=O)n2-c2ccc(F)cc2)C1(NS(=O)(=O)c1ccccc1)C(F)(F)F` (centres undefined)?
bCat nuc transl: 2.4; BaF3 tox: -0.7; Ba/F3 V617F tox: -1.6

Results for CCC(=O)Nc1ccc(/C(C)=N\NC(=O)c2ccc(C)s2)cc1 ?
APP 5UTR inh: 11.4; MT stabilizer: 3.0; Lmaj promast: 95.6*; BaF3 tox: 1.7; Ba/F3 V617F tox: -1.4

How did CCC(C)NC(=S)Nc1ccc(C(=O)OC)cc1 (centres undefined) do in these assays?
APP 5UTR inh: -25.7; MT stabilizer: 5.5; bCat nuc transl: 2.6; Lmaj promast: 7.9; BaF3 tox: 49.6*; Ba/F3 V617F tox: 6.6

What do the screens show for `Cn1c(SCC(=O)N2CCc3ccccc32)nnc1-c1ccc(S(=O)(=O)N2CCCC2)cc1`?
APP 5UTR inh: 10.3; MT stabilizer: 2.0; bCat nuc transl: -1.1; Lmaj promast: 49.1; BaF3 tox: 0.0; Ba/F3 V617F tox: -4.1

Results for CC1(C)Cc2c(sc3nc(SCC(=O)NCc4ccco4)n(-c4ccccc4)c(=O)c23)CS1 ?
APP 5UTR inh: 7.5; MT stabilizer: 1.6; bCat nuc transl: 0.4; Lmaj promast: 52.8*; BaF3 tox: -0.1; Ba/F3 V617F tox: -3.8

How did Cn1nc(C(C)(C)C)c(NC(=O)c2cccs2)c1C(C)(C)C do in these assays?
bCat nuc transl: -3.5; BaF3 tox: 2.6; Ba/F3 V617F tox: 0.3

How did Cc1cc(C)n(-c2ccc(C(=O)Nc3ccc(C)c(S(=O)(=O)N(C)C)c3)cc2)n1 do in these assays?
APP 5UTR inh: 1.8; MT stabilizer: 3.2; bCat nuc transl: 0.4; Lmaj promast: 53.2*; BaF3 tox: 8.7; Ba/F3 V617F tox: 2.0

Results for CC(=O)Nc1ccc2[nH]c(C)cc(=O)c2c1 ?
APP 5UTR inh: 10.7; MT stabilizer: 1.5; Lmaj promast: 0.6; BaF3 tox: 2.9; Ba/F3 V617F tox: -1.7

How did O=C(O)/C=C/c1cnn(-c2ccccc2)c1 do in these assays?
APP 5UTR inh: -89.9; MT stabilizer: 1.5; bCat nuc transl: -1.0; Lmaj promast: -2.4; BaF3 tox: 4.0; Ba/F3 V617F tox: 0.7

What do the screens show for `COc1ccc(-c2nnc(SCc3nnc(-c4ccc(Cl)cc4)o3)n2-c2ccccc2)cc1`?
APP 5UTR inh: -18.2; MT stabilizer: 3.2; bCat nuc transl: 0.8; Lmaj promast: 88.7*; BaF3 tox: 6.4; Ba/F3 V617F tox: 0.8

What do the screens show for `Cc1ccc(S(=O)(=O)Cc2cccc(C(=O)N3CCOCC3)c2)cc1`?
APP 5UTR inh: 2.9; MT stabilizer: 2.6; bCat nuc transl: 0.8; Lmaj promast: -5.1; BaF3 tox: 2.3; Ba/F3 V617F tox: -2.0

What do the screens show for `Clc1ccccc1OCCn1ccnc1`?
APP 5UTR inh: -1.6; MT stabilizer: 2.0; bCat nuc transl: 6.1; Lmaj promast: 0.0; BaF3 tox: 1.4; Ba/F3 V617F tox: -0.9

What do the screens show for `N#CC1=C(N)SC(N)=C(C#N)C1CCc1ccccc1`?
APP 5UTR inh: 1.9; MT stabilizer: 4.2; Lmaj promast: -6.5; BaF3 tox: 8.6; Ba/F3 V617F tox: 4.4

Source: PubChem (several laboratories)
